ChEMBL document CHEMBL2021872, “Synthesis and biological evaluation of new potent and selective HCV NS5A inhibitors” (Bioorg Med Chem Lett, 2012)

Assays:
[1] = system: PBMC; experiment: Cytotoxicity against human PBMC after 3 days; format: cell-based; settings: 72 h
Procedure, shortened: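 CC50 was measured in human peripheral blood mononuclear (PBM) cells, the human T-cell-derived CEM line, and African green monkey kidney epithelial Vero cells. Dose–response was fitted from at least four concentrations, each run in triplicate and reported as the mean.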

[2] = system: Vero; experiment: Cytotoxicity against african green monkey Vero cells after 3 days; format: cell-based; settings: chlorocebus sabaeus, 72 h
[3] = system: Hepatitis C virus; experiment: Antiviral activity against HCV1b infected in human HuH7 cells assessed as inhibition of viral replication by RT-PCR analysis; format: functional, organism-based, Hepacivirus hominis; settings: genotype 1b, Huh-7
Procedure, shortened: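 Huh7 cells carrying a subgenomic genotype 1b HCV replicon were treated with compound, and HCV RNA replication was measured. HCV RNA and ribosomal RNA were extracted and amplified together, and cytotoxicity in Huh7 was read at the same time. EC50 and EC90 came from dose–response curves of at least four concentrations, each run in triplicate, and are reported as means.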

[4] = system: CCRF-CEM; experiment: Cytotoxicity against human CEM cells after 3 days; format: cell-based; settings: 72 h
[5] = system: Hepatitis C virus; experiment: Antiviral activity against HCV1b infected in human assessed as reduction of viral RNA level at 10 mg after 24 hrs; format: functional, Hepacivirus hominis, genotype 1b
[6] = Therapeutic index, ratio of CC50 for human CEM cells to EC50 for HCV1b; format: cell-based, CCRF-CEM
Procedure, shortened: (§1)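 The index is CC50/EC50. EC50 came from Huh7 cells carrying a subgenomic genotype 1b HCV replicon, with HCV RNA quantified by extraction and amplification alongside rRNA. CC50 was measured in PBM, CEM or Vero cells. Each dose–response used at least four concentrations in triplicate, and means were reported.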

[7] = Therapeutic index, ratio of CC50 for african green monkey Vero cells to EC50 for HCV1b; format: cell-based; procedure, shortened: as §1
[8] = Therapeutic index, ratio of CC50 for human PBMC to EC50 for HCV1b; procedure, shortened: as §1

`COC(=O)N[C@H](C(=O)N1CCC[C@H]1c1ncc(-c2ccc(-c3cnc([C@@H]4CCCN4C(=O)[C@@H](NC(=O)OC)C(C)C)[nH]3)cc2)[nH]1)C(C)C` showed a CC50 [1] of over 100 µM, a CC50 [2] of over 100 µM and an EC50 [3] of over 1 nM. It also gave a CC50 [4] of over 100 µM.

For `COC(=O)N[C@H](C(=O)N1CCC[C@H]1c1ncc(-c2ccc(Oc3ccc(-c4cnc([C@@H]5CCCN5C(=O)[C@@H](NC(=O)OC)C(C)C)[nH]4)cc3)cc2)[nH]1)C(C)C`, the CC50 [1] was 16 µM, the CC50 [2] was 19 µM and the EC50 [3] was 30 nM. It also gave an EC90 [3] of 90 nM and a CC50 [4] of 16 µM.

For `COC(=O)N[C@H](C(=O)N1CCC[C@H]1c1ncc(-c2ccc(-c3ccc(-c4cnc([C@@H]5CCCN5C(=O)[C@@H](NC(=O)OC)C(C)C)[nH]4)cc3)cc2)[nH]1)C(C)C`, the CC50 [1] was 19 µM, the EC50 [3] was 0.0066 nM and the EC90 [3] was 0.023 nM. The Activity [5] was over 3 log10IU/ml.

Work on `COC(=O)N[C@H](C(=O)N1CCC[C@H]1c1ncc(-c2ccc(NS(=O)(=O)c3ccc(-c4cnc([C@@H]5CCCN5C(=O)[C@@H](NC(=O)OC)C(C)C)[nH]4)cc3)cc2)[nH]1)C(C)C` yielded a CC50 [1] of 15 µM, a CC50 [2] of over 100 µM and an EC50 [3] of 100 nM. The EC90 [3] was over 100 nM and the CC50 [4] was 13 µM.

In the case of `COC(=O)N[C@H](C(=O)N1CCC[C@H]1c1ncc(-c2ccc(-c3ccc(-c4cnc([C@@H]5CCCN5C(=O)[C@@H](NC(=O)OC)C(C)C)[nH]4)s3)cc2)[nH]1)C(C)C`, the CC50 [1] is reported as 93 µM, the CC50 [2] is reported as 99 µM and the EC50 [3] is reported as 90.6 nM. It also gave an EC90 [3] of over 100 nM and a CC50 [4] of 48 µM.

Compound `COC(=O)N[C@H](C(=O)N1CCC[C@H]1c1ncc(-c2ccc(-c3ccc(-c4ccc(-c5cnc([C@@H]6CCCN6C(=O)[C@@H](NC(=O)OC)C(C)C)[nH]5)cc4)cc3)cc2)[nH]1)C(C)C` has a CC50 [1] of over 100 µM, a CC50 [2] of over 100 µM and an EC50 [3] of 0.026 nM. It also gave an EC90 [3] of 0.09 nM, a CC50 [4] of over 100 µM and a selectivity ratio [6] of over 4e+06. For the same compound, the selectivity ratio [7] was over 4e+06 and the selectivity ratio [8] was over 4e+06.

With `COC(=O)N[C@H](C(=O)N1CCC[C@H]1c1ncc(-c2ccc(-c3ccc(-c4ccc(-c5cnc([C@@H]6CCCN6C(=O)[C@@H](NC(=O)OC)C(C)C)[nH]5)cc4)nc3)cc2)[nH]1)C(C)C` the CC50 [1] was 3.9 µM, the CC50 [2] was 6.5 µM and the EC50 [3] was 0.026 nM. For the same compound, the EC90 [3] was 0.068 nM and the CC50 [4] was 2.3 µM.

`COC(=O)N[C@H](C(=O)N1CCC[C@H]1c1ncc(-c2ccc(-c3cccc(-c4ccc(-c5cnc([C@@H]6CCCN6C(=O)[C@@H](NC(=O)OC)C(C)C)[nH]5)cc4)c3)cc2)[nH]1)C(C)C` gave a CC50 [1] of 18 µM, a CC50 [2] of over 100 µM and an EC50 [3] of 0.8 nM. The EC90 [3] was 2.9 nM and the CC50 [4] was 3 µM.

Compound `COC(=O)N[C@H](C(=O)N1CCC[C@H]1c1ncc(-c2ccc(-c3ccc(-c4ccc(-c5cnc([C@@H]6CCCN6C(=O)[C@@H](NC(=O)OC)C(C)C)[nH]5)cc4)s3)cc2)[nH]1)C(C)C` has a CC50 [1] of 26 µM, a CC50 [2] of over 100 µM and an EC50 [3] of 0.1 nM. It also gave an EC90 [3] of 0.3 nM and a CC50 [4] of 12 µM.

In the case of `COC(=O)N[C@H](C(=O)N1CCC[C@H]1c1ncc(-c2ccc(-c3ccc(-c4ccc(-c5ccc(-c6cnc([C@@H]7CCCN7C(=O)[C@@H](NC(=O)OC)C(C)C)[nH]6)cc5)cc4)cc3)cc2)[nH]1)C(C)C`, the CC50 [1] is reported as over 100 µM, the CC50 [2] is reported as over 100 µM and the EC50 [3] is reported as 0.24 nM. It also gave an EC90 [3] of 1 nM and a CC50 [4] of over 100 µM.

Compound `COC(=O)N[C@H](C(=O)N1CCC[C@H]1c1ncc(-c2ccc(-c3ccc(-c4ccc(-c5cnc([C@@H]6CCCN6C(=O)[C@@H](NC(=O)OC)C(C)C)[nH]5)cn4)cc3)cc2)[nH]1)C(C)C` has a CC50 [1] of 5.5 µM, a CC50 [2] of 29 µM and an EC50 [3] of 0.2 nM. The EC90 [3] was 0.7 nM and the CC50 [4] was 31 µM.

In the case of `COC(=O)N[C@H](C(=O)N1CCC[C@H]1c1ncc(-c2ccc(-c3cn(-c4ccc(-c5cnc([C@@H]6CCCN6C(=O)[C@@H](NC(=O)OC)C(C)C)[nH]5)cc4)nn3)cc2)[nH]1)C(C)C`, the CC50 [1] is reported as 18 µM, the CC50 [2] is reported as 35 µM and the EC50 [3] is reported as 0.2 nM. For the same compound, the EC90 [3] was 0.9 nM and the CC50 [4] was 5 µM.
